In ChEMBL document CHEMBL5335768, “Expanding the knowledge around antitubercular 5-(2-aminothiazol-4-yl)isoxazole-3-carboxamides: Hit-to-lead optimization and release of a novel antitubercular chemotype via scaffold derivatization” (Eur J Med Chem, 2023):
≈ marks a conversion by molar mass, not a printed value. Calls of active or inactive are those of the source. The rule behind the calls is not given here.

Experiments:
[1] = Cytotoxicity against human THP-1 cells assessed as reduction in cell viability measured after 72 hrs by MTT assay; type: toxicity, cell-based
Summary of the method: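 THP-1 monocytes were differentiated to macrophages with PMA 100 ng/mL for 72 h. They were then exposed to compounds at 1, 10, 50 and 100 μM for 72 h, each tested twice. MTT at 1 mg/mL in RPMI with 5% FBS was added for 2 h at 37 °C; formazan was dissolved in DMSO and read at 570 nm. Viability is given as % of control; IC50 from non-linear regression.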

[2] = tested on: Mycobacterium tuberculosis; test: Antitubercular activity against Mycobacterium tuberculosis H37Rv assessed as inhibition of bacterial growth incubated for 7 days by REMA method; type: functional
Mycobacterium marinum = conditions: ATCC BAA-535, time 3.0 weeks
[3] = Mycobacterium tuberculosis, H37Rv, 168 h, time 7 day, read-out: MIC90

Structure (SMILES)	MIC90 [2, 3] [µg/mL]	also measured
Cc1ccc(Nc2nc(-c3cc(C(=O)Nc4ccccc4)no3)cs2)cc1O	2.5 (≈ 6.37 µM)	IC50 at 72 h [1]: > 100 µg/mL
O=C(Nc1ccccn1)c1cc(-c2csc(Nc3ccc(CO)cc3)n2)on1	> 20	–
Cc1ccc(Nc2nc(-c3cc(C(=O)N4CCCC4)no3)cs2)cc1	> 20	IC50 at 72 h [1]: > 100 µg/mL
O=C(Nc1ccccc1)c1cc(-c2csc(Nc3cc(F)cc(F)c3)n2)on1	> 20	–
Cc1ccc2nc(NC(=O)c3cc(C(=O)Nc4ccc(O)cc4)no3)sc2c1	–	MIC90 ([2]; time 7.0 day): inactive; MIC90 (Mycobacterium marinum): inactive
Cc1cc(C)cc(Nc2nc(-c3cc(C(=O)Nc4ccccn4)no3)cs2)c1	> 20	–
CCOC(=O)c1cc(-c2cccc(Nc3ccc(C)cc3)n2)on1	1.25 (≈ 3.87 µM)	IC50 at 72 h [1]: > 100 µg/mL
Cc1ccc2nc(NC(=O)c3cc(C(=O)Nc4ccccc4)no3)sc2c1	–	MIC90 ([2]; time 7.0 day): inactive; MIC90 (Mycobacterium marinum): inactive
Cc1ccc(NC(=O)c2cc(-c3csc(Nc4ccc(C)cc4)n3)on2)cc1	1 (≈ 2.56 µM)	IC50 at 72 h [1]: 47.5 µg/mL (≈ 122 µM)
Cc1ccc(Nc2nc(-c3cc(C(=O)Nc4ccccc4F)no3)cs2)cc1	1 (≈ 2.54 µM)	IC50 at 72 h [1]: 33.9 µg/mL (≈ 85.9 µM)
Cc1ccc(Nc2nc(-c3cc(C(=O)Nc4ccc(C)cc4Cl)no3)cs2)cc1	> 20	–
Cc1ccc(Nc2nc(-c3cc(C(=O)Nc4cccnc4)no3)cs2)cc1	10 (≈ 26.5 µM)	–
O=C(Nc1ccccn1)c1cc(-c2csc(Nc3cc(Cl)cc(Cl)c3)n2)on1	> 20	–
O=C(Nc1cccc(F)c1)c1cc(C(=O)Nc2nc3ccccc3s2)on1	–	MIC90 ([2]; time 7.0 day): inactive; MIC90 (Mycobacterium marinum): inactive
O=C(Nc1ccccn1)c1cc(-c2csc(Nc3cc(F)cc(F)c3)n2)on1	> 20	–
Cc1ccc(Nc2nc(-c3cc(C(=O)Nc4ccc(C)cc4C)no3)cs2)cc1	> 20	–
Cc1ccc2nc(NC(=O)c3cc(C(=O)Nc4ccccn4)no3)sc2c1	–	MIC90 ([2]; time 7.0 day): inactive; MIC90 (Mycobacterium marinum): inactive
CCOc1cccc(NC(=O)c2cc(-c3csc(Nc4ccc(C)cc4)n3)on2)c1	> 20	–

Structure (SMILES)	MIC90 [2, 3] [µg/mL]	also measured
Cc1ccc(Nc2nc(-c3cc(C(=O)NCc4cccs4)no3)cs2)cc1	> 20	–
O=C(Nc1ccccc1)c1cc(-c2csc(Nc3cc(Cl)cc(Cl)c3)n2)on1	> 20	–
Cc1ccc(Nc2nc(-c3cc(C(=O)Nc4cc(C)cc(C)c4)no3)cs2)cc1	> 20	–
O=C(Nc1ccc(O)cc1)c1cc(C(=O)Nc2nc3ccccc3s2)on1	–	MIC90 ([2]; time 7.0 day): inactive; MIC90 (Mycobacterium marinum): inactive
Cc1ccc(Nc2nc(-c3cc(C(=O)Nc4ccc(Cl)cc4)no3)cs2)cc1	> 40	–
NNC(=O)c1ccncc1 [ISONIAZID]	–	MIC90 ([2]; time 7 day): 0.025 µg/mL (≈ 0.182 µM)
Cc1ccc(Nc2nc(-c3cc(C(=O)Nc4ccccn4)no3)cs2)c(O)c1	> 20	–
Cc1ccc(Nc2nc(-c3cc(C(=O)Nc4ccccc4O)no3)cs2)cc1	0.5 (≈ 1.27 µM)	IC50 at 72 h [1]: 53.1 µg/mL (≈ 135 µM)
O=C(Nc1ccccc1)c1cc(-c2csc(Nc3ccc(CO)cc3)n2)on1	> 20	–
COc1ccc2sc(NC(=O)c3cc(C(=O)Nc4cccc(C)c4)no3)nc2c1	–	MIC90 ([2]; time 7.0 day): inactive; MIC90 (Mycobacterium marinum): inactive
Cc1ccc(Nc2nc(-c3cc(C(=O)Nc4ncc(C)s4)no3)cs2)cc1	> 20	–
Cc1ccc(Nc2nc(-c3cc(C(=O)Nc4ccccn4)no3)co2)cc1	2.5 (≈ 6.92 µM)	IC50 at 72 h [1]: 70.9 µg/mL (≈ 196 µM)
Cc1cccc(NC(=O)c2cc(C(=O)Nc3nc4ccc(C)cc4s3)on2)c1	–	MIC90 ([2]; time 7.0 day): inactive; MIC90 (Mycobacterium marinum): inactive
Cc1ccc(Nc2nc(-c3cc(C(=O)Nc4ncccc4C)no3)cs2)cc1	> 20	–
Cc1ccc(Nc2nc(-c3cc(C(=O)Nc4cccc(C(F)(F)F)c4)no3)cs2)cc1	> 20	–
CN[C@@H]1[C@H](O[C@H]2[C@H](O[C@H]3[C@H](O)[C@@H](O)[C@H](N=C(N)N)[C@@H](O)[C@@H]3N=C(N)N)O[C@@H](C)[C@]2(O)C=O)O[C@@H](CO)[C@H](O)[C@H]1O [STREPTOMYCIN]	0.25 (≈ 0.43 µM)	–
Cc1ccc(Nc2nc(-c3cc(C(=O)Nc4ccnnc4)no3)cs2)cc1	> 20	–
Cc1ccc(Nc2nc(-c3cc(C(=O)Nc4nccs4)no3)cs2)cc1	> 40	–
